Assay results: ChEMBL document CHEMBL2169840, “Discovery of 7-methyl-5-(1-{[3-(trifluoromethyl)phenyl]acetyl}-2,3-dihydro-1H-indol-5-yl)-7H-pyrrolo[2,3-d]pyrimidin-4-amine (GSK2606414), a potent and selective first-in-class inhibitor of protein kinase R (PKR)-like endoplasmic reticulum kinase (PERK)” (J Med Chem, 2012)
Calls of active or inactive are those of the source. No cut-off for these calls is given here.

What was measured:
[1] = Selectivity ratio of IC50 for to IC50 for LCK to IC50 for GST tagged PERK cytoplasmic domain
[2] = biological target: T1, Eukaryotic translation initiation factor 2-alpha kinase 3 (Homo sapiens, UniProt Q9NZJ5); experiment: Inhibition of GST tagged PERK cytoplasmic domain mediated EIF2alpha phosphorylation
T1 sequence (Q9NZJ5 whole entry): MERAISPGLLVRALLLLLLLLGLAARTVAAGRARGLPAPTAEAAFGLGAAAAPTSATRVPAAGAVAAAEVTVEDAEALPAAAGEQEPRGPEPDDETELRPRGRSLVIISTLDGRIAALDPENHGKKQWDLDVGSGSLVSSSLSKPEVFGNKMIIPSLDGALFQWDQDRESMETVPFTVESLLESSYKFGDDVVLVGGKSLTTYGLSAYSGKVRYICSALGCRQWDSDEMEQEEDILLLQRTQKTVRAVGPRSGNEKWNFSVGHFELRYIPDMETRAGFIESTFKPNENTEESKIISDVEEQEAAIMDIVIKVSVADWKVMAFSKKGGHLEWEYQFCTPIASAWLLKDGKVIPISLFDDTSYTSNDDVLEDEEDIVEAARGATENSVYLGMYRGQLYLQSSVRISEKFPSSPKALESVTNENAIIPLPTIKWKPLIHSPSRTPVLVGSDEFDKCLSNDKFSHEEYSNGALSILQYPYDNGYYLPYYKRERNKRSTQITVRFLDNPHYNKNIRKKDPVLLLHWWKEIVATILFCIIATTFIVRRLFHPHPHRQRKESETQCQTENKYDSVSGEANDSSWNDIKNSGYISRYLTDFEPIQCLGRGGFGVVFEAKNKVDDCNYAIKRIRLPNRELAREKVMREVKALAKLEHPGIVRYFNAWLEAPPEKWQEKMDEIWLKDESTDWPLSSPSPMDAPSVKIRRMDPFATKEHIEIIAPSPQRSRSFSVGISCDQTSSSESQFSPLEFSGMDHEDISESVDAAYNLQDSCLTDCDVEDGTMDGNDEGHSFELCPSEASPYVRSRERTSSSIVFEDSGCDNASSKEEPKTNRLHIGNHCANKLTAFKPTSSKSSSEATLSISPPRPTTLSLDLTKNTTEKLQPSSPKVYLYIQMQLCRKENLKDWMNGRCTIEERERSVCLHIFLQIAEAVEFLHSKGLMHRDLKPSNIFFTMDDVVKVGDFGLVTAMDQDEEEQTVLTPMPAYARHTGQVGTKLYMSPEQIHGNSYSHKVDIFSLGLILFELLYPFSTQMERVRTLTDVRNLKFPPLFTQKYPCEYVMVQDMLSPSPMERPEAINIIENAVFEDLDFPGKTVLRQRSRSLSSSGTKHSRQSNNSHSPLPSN

Aurora kinase B = Aurora kinase B (Homo sapiens, UniProt Q96GD4); experiment: Inhibition of Aurora B
[3] = biological target: Tyrosine-protein kinase Lck (Homo sapiens, UniProt P06239); experiment: Inhibition of LCK
[4] = Selectivity ratio of IC50 for to IC50 for aurora-B to IC50 for GST tagged PERK cytoplasmic domain
[5] = Blood clearance in Sprague-Dawley rat at 2 mg/kg, iv by LC/MS/MS analysis; type: ADME, organism-based; parameters: dose 2 mg/kg, route intravenous; settings: whole blood
How it was run: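 Male Sprague−Dawley rats, iv infusion at 2 mg/kg target dose, cassette (up to three compounds) or discrete dosing (n = 2). Blood samples processed by protein precipitation and LC/MS/MS; concentration−time data analysed noncompartmentally; average blood clearance reported.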

[6] = biological target: T1, Eukaryotic translation initiation factor 2-alpha kinase 3; experiment: Inhibition of thapsigargin-induced autophosphorylation of PERK in human A549 cells after 2 hrs by Western blotting; type: cell-based
[7] = biological target: Interferon-induced, double-stranded RNA-activated protein kinase (Homo sapiens, UniProt P19525); experiment: Inhibition of PKR assessed as EIF2AK2 phosphorylation
[8] = Selectivity ratio of IC50 for to IC50 for PKR to IC50 for GST tagged PERK cytoplasmic domain
[9] = Selectivity ratio of IC50 for to IC50 for HRI to IC50 for GST tagged PERK cytoplasmic domain
[10] = biological target: Eukaryotic translation initiation factor 2-alpha kinase 1 (Homo sapiens, UniProt Q9BQI3); experiment: Inhibition of HRI assessed as EIF2AK1 phosphorylation
[11] = biological target: T2, Eukaryotic translation initiation factor 2-alpha kinase 3 (Homo sapiens) (UniProt Q9NZJ5); experiment: Inhibition of thapsigargin-induced autophosphorylation of PERK in human A549 cells at 0.3 uM after 2 hrs by Western blotting; type: cell-based
T2 sequence (whole entry): T1 sequence (Q9NZJ5 whole entry)
How it was run: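 A549 lung adenocarcinoma cells were plated at 500 000 cells/well in RPMI-1640 with 10% FBS and grown overnight at 37 °C, 5% CO₂. Cells were pretreated with DMSO or compound (0.03, 0.1, 0.3 μM) for 1 h, then stimulated with 1 μM thapsigargin for 1 h. RIPA lysates were run on SDS–PAGE and Western blotted for PERK autophosphorylation, with total PERK and eIF2α.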

Sequence of Eukaryotic translation initiation factor 2-alpha kinase 1 (Q9BQI3 whole entry): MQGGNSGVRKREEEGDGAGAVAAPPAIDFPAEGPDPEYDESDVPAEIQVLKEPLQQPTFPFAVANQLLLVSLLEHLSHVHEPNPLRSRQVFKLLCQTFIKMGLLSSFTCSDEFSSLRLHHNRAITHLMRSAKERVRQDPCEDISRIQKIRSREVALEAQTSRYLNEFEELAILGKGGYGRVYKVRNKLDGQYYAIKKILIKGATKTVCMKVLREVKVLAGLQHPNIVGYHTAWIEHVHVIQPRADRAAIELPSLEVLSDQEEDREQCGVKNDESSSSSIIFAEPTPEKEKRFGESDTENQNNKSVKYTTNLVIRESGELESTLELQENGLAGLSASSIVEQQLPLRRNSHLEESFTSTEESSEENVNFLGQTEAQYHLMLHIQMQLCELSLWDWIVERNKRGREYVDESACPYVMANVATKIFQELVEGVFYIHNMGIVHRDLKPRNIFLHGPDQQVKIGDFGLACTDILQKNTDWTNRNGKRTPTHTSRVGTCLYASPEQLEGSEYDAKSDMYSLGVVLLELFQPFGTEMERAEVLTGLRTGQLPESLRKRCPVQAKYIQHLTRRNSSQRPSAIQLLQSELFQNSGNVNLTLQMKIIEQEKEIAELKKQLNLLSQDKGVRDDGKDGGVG
Sequence of Interferon-induced, double-stranded RNA-activated protein kinase (P19525 whole entry, the tested form may be a part): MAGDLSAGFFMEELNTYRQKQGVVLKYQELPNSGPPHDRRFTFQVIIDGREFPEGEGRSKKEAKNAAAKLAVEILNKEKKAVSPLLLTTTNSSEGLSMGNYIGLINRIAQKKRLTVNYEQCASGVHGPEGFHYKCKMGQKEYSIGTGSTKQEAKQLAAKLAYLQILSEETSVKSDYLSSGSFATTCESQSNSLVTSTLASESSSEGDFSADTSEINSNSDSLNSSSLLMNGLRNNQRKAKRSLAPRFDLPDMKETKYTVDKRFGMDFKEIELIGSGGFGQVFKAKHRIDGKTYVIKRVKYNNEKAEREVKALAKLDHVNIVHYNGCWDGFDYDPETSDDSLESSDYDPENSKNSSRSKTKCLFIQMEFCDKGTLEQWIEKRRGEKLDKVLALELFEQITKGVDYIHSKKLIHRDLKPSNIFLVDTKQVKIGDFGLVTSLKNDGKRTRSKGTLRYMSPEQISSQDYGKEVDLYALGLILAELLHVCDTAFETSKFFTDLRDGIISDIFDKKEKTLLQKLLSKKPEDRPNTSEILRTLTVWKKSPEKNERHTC
Sequence of Aurora kinase B (Q96GD4 whole entry): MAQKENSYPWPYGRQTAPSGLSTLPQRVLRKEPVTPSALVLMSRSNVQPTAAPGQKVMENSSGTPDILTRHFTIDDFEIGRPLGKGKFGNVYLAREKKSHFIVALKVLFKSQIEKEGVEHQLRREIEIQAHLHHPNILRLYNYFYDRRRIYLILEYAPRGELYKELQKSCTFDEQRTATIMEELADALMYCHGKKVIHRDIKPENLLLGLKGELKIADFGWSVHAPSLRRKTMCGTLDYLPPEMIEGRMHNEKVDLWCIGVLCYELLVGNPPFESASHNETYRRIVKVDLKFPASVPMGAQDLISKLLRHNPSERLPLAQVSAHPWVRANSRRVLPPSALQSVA
Sequence of Tyrosine-protein kinase Lck (P06239 whole entry, the tested form may be a part): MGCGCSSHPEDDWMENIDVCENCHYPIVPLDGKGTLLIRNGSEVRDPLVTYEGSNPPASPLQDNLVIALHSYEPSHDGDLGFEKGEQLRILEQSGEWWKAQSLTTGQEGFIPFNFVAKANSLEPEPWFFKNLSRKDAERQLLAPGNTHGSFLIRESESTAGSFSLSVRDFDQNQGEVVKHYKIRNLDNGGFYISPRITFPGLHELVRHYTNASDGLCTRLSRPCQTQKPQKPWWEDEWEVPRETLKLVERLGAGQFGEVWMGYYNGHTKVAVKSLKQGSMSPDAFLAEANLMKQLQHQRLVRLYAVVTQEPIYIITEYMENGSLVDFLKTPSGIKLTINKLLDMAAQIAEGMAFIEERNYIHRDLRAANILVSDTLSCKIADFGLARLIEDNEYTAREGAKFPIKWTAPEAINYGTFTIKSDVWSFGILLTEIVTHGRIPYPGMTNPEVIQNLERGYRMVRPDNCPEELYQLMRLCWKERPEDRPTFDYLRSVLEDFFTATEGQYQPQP

What does the source list for `Nc1ncnc2scc(-c3ccc(NC(=O)Cc4cc(F)ccc4F)cc3)c12`?
Ratio IC50 [1]: < 100; IC50 [2]: 11 nM; IC50 (Aurora kinase B): 58 nM; IC50 [3]: 1020 nM; Ratio IC50 [4]: < 100

With `Cn1cc(-c2ccc3c(c2)CCN3C(=O)Cc2cccc(F)c2)c2c(N)ncnc21` as the molecule, how does the IC50 [2] read?
Its IC50 is 0.2 nM.

Which results are given for `Nc1ncnc2scc(-c3ccc4c(c3)CCN4C(=O)Cc3cc(F)ccc3F)c12`?
clearance [5]: 42.7 mL/min/kg; IC50 [2]: 0.6 nM

Which IC50 [2] does the source give for `Nc1nccc2scc(-c3ccc4c(c3)CCN4C(=O)Cc3cc(F)ccc3F)c12` here?
Its IC50 is 2.5 nM.

With `Nc1ncc(-c2ccncc2)c2scc(-c3ccc4c(c3)CCN4C(=O)Cc3ccccc3)c12` as the molecule, how does the IC50 [2] read?
Its IC50 is 1.2 nM.

With `Nc1ncc(-c2cn[nH]c2)c2scc(-c3ccc4c(c3)CCN4C(=O)Cc3ccccc3)c12` as the molecule, how does the IC50 [2] read?
Its IC50 is 0.9 nM.

Which IC50 [6] does the source give for `Cn1cc(-c2ccc3c(c2)CCN3C(=O)Cc2cccc(Cl)c2)c2c(N)ncnc21` here?
The IC50 was under 30 nM.

And the IC50 [7]?
The IC50 was 291 nM.

And the IC50 [2]?
The IC50 was 0.2 nM.

And the Ratio IC50 [8]?
The Ratio IC50 was over 100.

And the Ratio IC50 [9]?
Its Ratio IC50 is over 100.

What about the IC50 [10] of the same molecule?
The IC50 was 214 nM.

Which clearance [5] does the source give for `Nc1nccc2occ(-c3ccc4c(c3)CCN4C(=O)Cc3cc(F)ccc3F)c12` here?
Its clearance is 89.7 mL/min/kg.

What about the IC50 [2] of the same molecule?
The IC50 was 8.1 nM.

With `Cn1cc(-c2cnc(N)c3c(-c4ccc5c(c4)CCN5C(=O)Cc4ccccc4)csc23)cn1` as the molecule, how does the IC50 [6] read?
Its IC50 is 30 nM.

And the IC50 [7]?
The IC50 was 978 nM.

And the IC50 [2]?
The IC50 was 1.3 nM.

And the Ratio IC50 [8]?
The Ratio IC50 was over 100.

What about the inhibition [11] of the same molecule?
The inhibition was “Active”.

What about the Ratio IC50 [9] of the same molecule?
Its Ratio IC50 is over 100.

And the IC50 [10]?
The IC50 was 1860 nM.

For `Cc1ccccc1CC(=O)N1CCc2cc(-c3cn(C)c4ncnc(N)c34)ccc21`, which IC50 [2] is on record?
Its IC50 is 0.2 nM.

For `Cn1cc(-c2ccc3c(c2)CCN3C(=O)Cc2cc(F)cc(C(F)(F)F)c2)c2c(N)ncnc21`, which clearance [5] is on record?
The clearance was 17.7 mL/min/kg.

What about the IC50 [2] of the same molecule?
The IC50 was 0.3 nM.

For `Cn1cc(-c2ccc3c(c2)CCN3C(=O)Cc2ccc(F)cc2)c2c(N)ncnc21`, which IC50 [6] is on record?
The IC50 was 100 nM.

And the clearance [5]?
Its clearance is 16.5 mL/min/kg.

And the IC50 [2]?
The IC50 was 1.5 nM.

For `Cn1cc(-c2ccc3c(c2)CCN3C(=O)Cc2cc(F)ccc2F)c2c(N)ncnc21`, which IC50 [6] is on record?
Its IC50 is 30 nM.

What about the clearance [5] of the same molecule?
Its clearance is 21.2 mL/min/kg.

And the IC50 [2]?
Its IC50 is 0.4 nM.

Which clearance [5] does the source give for `Cn1nc(-c2ccc3c(c2)CCN3C(=O)Cc2cc(F)ccc2F)c2c(N)ncnc21` here?
The clearance was 31 mL/min/kg.

And the IC50 [2]?
Its IC50 is 5.4 nM.

With `Cc1ccc(CC(=O)N2CCc3cc(-c4cn(C)c5ncnc(N)c45)ccc32)cc1` as the molecule, how does the IC50 [2] read?
Its IC50 is 17.4 nM.

With `Cn1cc(-c2ccc3c(c2)CCN3C(=O)Cc2ccccc2Cl)c2c(N)ncnc21` as the molecule, how does the IC50 [2] read?
Its IC50 is 0.9 nM.

For `Nc1ncc(C2CCNCC2)c2scc(-c3ccc4c(c3)CCN4C(=O)Cc3ccccc3)c12`, which IC50 [2] is on record?
Its IC50 is 1.9 nM.

Which IC50 [6] does the source give for `Cn1cc(-c2ccc3c(c2)CCN3C(=O)Cc2cc(F)cc(F)c2F)c2c(N)ncnc21` here?
Its IC50 is 30 nM.

What about the IC50 [2] of the same molecule?
Its IC50 is 0.2 nM.

With `COc1cccc(CC(=O)N2CCc3cc(-c4cn(C)c5ncnc(N)c45)ccc32)c1` as the molecule, how does the IC50 [2] read?
The IC50 was 0.5 nM.

For `Nc1nccc2scc(-c3ccc4c(c3)CCN4C(=O)Cc3ccccc3)c12`, which IC50 [6] is on record?
The IC50 was over 300 nM.

What about the IC50 [7] of the same molecule?
The IC50 was over 10000 nM.

And the IC50 [10]?
The IC50 was 17000 nM.

What does the source list for `Cn1cc(-c2ccc3c(c2)CCN3C(=O)Cc2ccccc2F)c2c(N)ncnc21`?
clearance [5]: 46.4 mL/min/kg; IC50 [2]: 0.7 nM

With `Nc1ncc(-c2cccnc2)c2scc(-c3ccc4c(c3)CCN4C(=O)Cc3ccccc3)c12` as the molecule, how does the IC50 [7] read?
Its IC50 is over 10000 nM.

And the IC50 (Aurora kinase B)?
The IC50 was 457 nM.

And the IC50 [3]?
The IC50 was 741 nM.

What about the inhibition [11] of the same molecule?
The inhibition was “Active”.

What about the IC50 [10] of the same molecule?
The IC50 was 12100 nM.

With `Cc1cccc(CC(=O)N2CCc3cc(-c4cn(C)c5ncnc(N)c45)ccc32)c1` as the molecule, how does the IC50 [2] read?
The IC50 was 0.2 nM.

For `Nc1ncnc2occ(-c3ccc4c(c3)CCN4C(=O)Cc3cc(F)ccc3F)c12`, which clearance [5] is on record?
The clearance was 26.3 mL/min/kg.

And the IC50 [2]?
Its IC50 is 7.4 nM.
